Assay results published in ChEMBL document CHEMBL1126871, “Non-steroidal glucocorticoid-like substances: receptor binding and in vivo activity” (J Med Chem, 1993).
Values belong to the compound of their own block, whether it stands above or below them. Active and inactive are the calls of the source. No cut-off for these calls is given here.

Key:
[1] = target: T1, Glucocorticoid receptor (Rattus norvegicus) (UniProt P06536); assay: (§1) In vivo glucocorticoid profile, depression of thymus weight in rat at 25 mg/kg peroral dose; format: functional, organism-based; parameters: dose 25 mg/kg
T1 sequence (whole entry): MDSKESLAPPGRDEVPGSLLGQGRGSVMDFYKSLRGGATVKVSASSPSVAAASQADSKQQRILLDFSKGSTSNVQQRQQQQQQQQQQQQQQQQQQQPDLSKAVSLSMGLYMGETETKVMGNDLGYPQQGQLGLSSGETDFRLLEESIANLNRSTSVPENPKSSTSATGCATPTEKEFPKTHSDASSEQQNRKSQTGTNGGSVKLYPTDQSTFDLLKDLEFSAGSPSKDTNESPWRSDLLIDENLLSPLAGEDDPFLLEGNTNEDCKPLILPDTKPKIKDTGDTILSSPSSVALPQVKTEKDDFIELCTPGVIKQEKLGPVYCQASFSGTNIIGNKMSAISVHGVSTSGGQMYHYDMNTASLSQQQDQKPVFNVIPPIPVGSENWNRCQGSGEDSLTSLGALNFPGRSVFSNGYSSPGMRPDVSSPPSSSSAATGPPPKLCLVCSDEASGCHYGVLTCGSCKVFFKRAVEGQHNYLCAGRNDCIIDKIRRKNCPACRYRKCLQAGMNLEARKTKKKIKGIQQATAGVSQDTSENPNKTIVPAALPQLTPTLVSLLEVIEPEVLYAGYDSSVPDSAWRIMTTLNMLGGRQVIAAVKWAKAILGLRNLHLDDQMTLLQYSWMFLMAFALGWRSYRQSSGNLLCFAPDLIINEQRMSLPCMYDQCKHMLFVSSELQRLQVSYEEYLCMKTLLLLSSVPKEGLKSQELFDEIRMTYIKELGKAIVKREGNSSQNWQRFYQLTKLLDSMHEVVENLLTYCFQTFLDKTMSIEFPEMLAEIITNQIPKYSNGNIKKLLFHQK
In short: (§2)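 Two-week oral dosing test in rats. At the end, thymus weight, adrenal weight and body weight gain are recorded and expressed as % change from control.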

[2] = target: T1, Glucocorticoid receptor (Rattus norvegicus); assay: In vivo glucocorticoid profile, depression of adrenal weight in rat at 5 mg/kg peroral dose; format: functional, organism-based; parameters: dose 5 mg/kg
In short: (§3)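 Two-week oral glucocorticoid profile in rats. Thymus weight, adrenal weight and body weight gain are each expressed as % change from control.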

[3] = target: T1, Glucocorticoid receptor (Rattus norvegicus); assay: (§4) In vivo glucocorticoid profile, depression of body weight gain without altered food consumption in rat at 1 mg/kg peroral dose; format: functional, organism-based; parameters: dose 1 mg/kg; in short: as §2
[4] = target: T1, Glucocorticoid receptor (Rattus norvegicus); assay: In vivo glucocorticoid profile, depression of thymus weight in rat at 1 mg/kg peroral dose; format: functional, organism-based; parameters: dose 1 mg/kg; in short: as §3
[5] = target: T1, Glucocorticoid receptor (Rattus norvegicus); assay: (§5) In vivo glucocorticoid profile, depression of adrenal weight in rat at 25 mg/kg peroral dose; format: functional, organism-based; parameters: dose 25 mg/kg; in short: as §2
[6] = target: T1, Glucocorticoid receptor (Rattus norvegicus); assay: In vivo anti-inflammatory activity in the rat, alpha-tocopherol filled pouch peroral dose; format: functional, organism-based
In short: (§6)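 Rats receive an air-filled pouch injected with 0.5 mL DL-α-tocopherol. Oral doses are given daily for 7 days, starting on the day of pouch formation, as suspensions in 1% gum tragacanth. ED50 is in mg/kg po.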

[7] = target: T1, Glucocorticoid receptor (Rattus norvegicus); assay: (§7) In vivo glucocorticoid profile, depression of body weight gain without altered food consumption in rat at 5 mg/kg peroral dose; format: functional, organism-based; parameters: dose 5 mg/kg; in short: as §2
[8] = target: T1, Glucocorticoid receptor (Rattus norvegicus); assay: In vivo glucocorticoid profile, depression of adrenal weight in rat at 1 mg/kg peroral dose; format: functional, organism-based; parameters: dose 1 mg/kg; in short: as §3
[9] = target: T1, Glucocorticoid receptor (Rattus norvegicus); assay: (§8) In vivo glucocorticoid profile, depression of body weight gain without altered food consumption in rat at 25 mg/kg peroral dose; format: functional, organism-based; parameters: dose 25 mg/kg; in short: as §2
[10] = target: T1, Glucocorticoid receptor (Rattus norvegicus); assay: In vivo glucocorticoid profile, depression of thymus weight in rat at 5 mg/kg peroral dose; format: functional, organism-based; parameters: dose 5 mg/kg; in short: as §3
[11] = target: T1, Glucocorticoid receptor (Rattus norvegicus); assay: as §1; format: functional, organism-based; parameters: dose 25 mg/kg; in short: as §3; remark: listed apart in the source
[12] = target: T1, Glucocorticoid receptor (Rattus norvegicus); assay: as §5; format: functional, organism-based; parameters: dose 25 mg/kg; in short: as §3; remark: listed apart in the source
[13] = target: T1, Glucocorticoid receptor (Rattus norvegicus); assay: In vivo antiinflammatory activity in the rat, alpha-tocopherol filled pouch 70 mg/kg peroral dose; IA = inactive; format: functional, organism-based; parameters: dose 70 mg/kg
[14] = target: T1, Glucocorticoid receptor (Rattus norvegicus); assay: as §8; format: functional, organism-based; parameters: dose 25 mg/kg; in short: as §3; remark: listed apart in the source
[15] = target: T1, Glucocorticoid receptor (Rattus norvegicus); assay: In vivo glucocorticoid profile, depression of thymus weight in rat at 100 mg/kg peroral dose; format: functional, organism-based; parameters: dose 100 mg/kg; in short: as §3
[16] = target: T1, Glucocorticoid receptor (Rattus norvegicus); assay: In vivo glucocorticoid profile, depression of thymus weight in rat at 50 mg/kg peroral dose; format: functional, organism-based; parameters: dose 50 mg/kg; in short: as §3
[17] = target: T1, Glucocorticoid receptor (Rattus norvegicus); assay: In vivo antiinflammatory activity in the rat, alpha-tocopherol filled pouch 50 mg/kg peroral dose; IA = inactive; format: functional, organism-based; parameters: dose 50 mg/kg
[18] = target: T1, Glucocorticoid receptor (Rattus norvegicus); assay: In vivo glucocorticoid profile, depression of body weight gain without altered food consumption in rat at 100 mg/kg peroral dose; format: functional, organism-based; parameters: dose 100 mg/kg; in short: as §3
[19] = target: T1, Glucocorticoid receptor (Rattus norvegicus); assay: In vivo glucocorticoid profile, depression of body weight gain without altered food consumption in rat at 50 mg/kg peroral dose; format: functional, organism-based; parameters: dose 50 mg/kg; in short: as §3
[20] = target: T1, Glucocorticoid receptor (Rattus norvegicus); assay: (§9) In vivo glucocorticoid profile, depression of adrenal weight in rat at 100 mg/kg peroral dose; format: functional, organism-based; parameters: dose 100 mg/kg; in short: as §2
[21] = target: T1, Glucocorticoid receptor (Rattus norvegicus); assay: In vivo glucocorticoid profile, depression of adrenal weight in rat at 50 mg/kg peroral dose; format: functional, organism-based; parameters: dose 50 mg/kg; in short: as §3
[22] = target: T1, Glucocorticoid receptor (Rattus norvegicus); assay: Relative binding affinity (RBA) for glucocorticoid receptor from rat liver cytosol by displacement of [3H]-RU-28,362
In short: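 Competitive binding to glucocorticoid receptor in liver cytosol from adrenalectomized rats, with [3H]RU28362 as ligand. RBA is derived from the concentrations of dexamethasone and of competitor giving 50% binding inhibition. A value of zero means binding was too low to measure.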

[23] = target: T1, Glucocorticoid receptor (Rattus norvegicus); assay: as §9; format: functional, organism-based; parameters: dose 100 mg/kg; in short: as §3; remark: listed apart in the source
[24] = target: T1, Glucocorticoid receptor (Rattus norvegicus); assay: In vivo antiinflammatory activity in the rat, alpha-tocopherol filled pouch 100 mg/kg peroral dose; IA = inactive; format: functional, organism-based; parameters: dose 100 mg/kg; in short: as §6
[25] = target: T1, Glucocorticoid receptor (Rattus norvegicus); assay: as §7; format: functional, organism-based; parameters: dose 5 mg/kg; in short: as §3; remark: listed apart in the source
[26] = target: T1, Glucocorticoid receptor (Rattus norvegicus); assay: as §4; format: functional, organism-based; parameters: dose 1 mg/kg; in short: as §3; remark: listed apart in the source
[27] = target: T1, Glucocorticoid receptor (Rattus norvegicus); assay: In vivo antiinflammatory activity in the rat, alpha-tocopherol filled pouch peroral dose; IA = inactive; format: functional, organism-based; in short: as §6

Structure (SMILES): C[C@]12Cc3cnn(-c4ccc(F)cc4)c3C=C1CC[C@@H]1OC3(CC=C12)C(=O)NC(=O)NC3=O
Change [1]: -84% | Change [2]: -30% | Weight gain [3]: -65 | Change [4]: 0% | Change [5]: -53% | ED50 [6]: 4 mg/kg | Weight gain [7]: -140 | Change [8]: 0% | Weight gain [9]: -180 | Change [10]: -72%

Structure (SMILES): COC(=O)CN1C(=O)N(CC(=O)OC)C(=O)C2(CC=C3[C@H](CCC4=Cc5c(cnn5-c5ccc(F)cc5)C[C@@]43C)O2)C1=O
Change [11]: 0% | Change [12]: 0% | ED50 [13]: inactive | Weight gain [14]: 0

Structure (SMILES): C[C@]12Cc3cnn(-c4ccccc4)c3C=C1CC[C@@H]1OC3(CC=C12)C(=O)NC(=O)NC3=O
Change [15]: 0% | Change [16]: -34% | ED50 [17]: inactive | Weight gain [18]: 0 | Weight gain [19]: 0 | Change [20]: 0% | Change [21]: 0%

Structure (SMILES): CN1C(=O)N(C)C(=O)C2(CC=C3[C@H](CC[C@H]4Cc5c(cnn5-c5ccncc5)C[C@]34C)O2)C1=O
RBA [22]: 0%

Structure (SMILES): C[C@]12Cc3cnn(-c4ccc(F)cc4)c3C=C1CC[C@H]1C2=CCCC1c1ccccn1 (stereo partly drawn)
Change [23]: -48% | Change [15]: -64% | ED50 [27]: inactive | Weight gain [18]: -88

Now from value to compound:

Change [2]: -40% | Weight gain [7]: -80
Structure (SMILES): CC(=O)C1CC=C2[C@H](CCC3=Cc4c(cnn4-c4ccc(F)cc4)C[C@@]32C)C1C(C)=O (stereo partly drawn)

Change [23]: -47% | Change [15]: -80% | Change [2]: 0% | ED50 [24]: inactive | Weight gain [18]: -186 | Weight gain [25]: 0 | Change [10]: 0%
Structure (SMILES): CCOC(=O)C1(C(=O)OCC)CCC=C2[C@@H]1CCC1=Cc3c(cnn3-c3ccc(F)cc3)C[C@@]12C

Change [2]: -42% | Weight gain [26]: -45 | Change [4]: -40% | ED50 [6]: 2 mg/kg | Change [8]: 0% | Weight gain [25]: -79 | Change [10]: -70%
Structure (SMILES): C[C@H]1C[C@@H]2[C@H]([C@@H](O)C[C@@]3(C)[C@H]2CC[C@]3(O)C(=O)CO)[C@@]2(C)C=CC(=O)C=C12

ED50 [6]: 18 mg/kg
Structure (SMILES): C[C@]12CCC(=O)C=C1CC[C@@H]1[C@@H]2[C@@H](O)C[C@@]2(C)[C@H]1CC[C@]2(O)C(=O)CO
